Data on 8 compounds can be found in ChEMBL document CHEMBL1130179, “DNA gyrase inhibitory and antimicrobial activities of some diphenic acid monohydroxamides” (J Med Chem, 1997).

Usually MIC stands for the lowest concentration found to suppress growth. Low readings indicate inhibition by little substance, high ones a need for much substance.

For test [1], the system named is DNA gyrase (Escherichia coli). The experiment in a line: Inhibition of cleavable complex ability of DNA gyrase in Escherichia coli.
The test system of test [2] is Staphylococcus aureus. The experiment in a line: Minimum inhibitory concentration of compound against OC6538 Staphylococcus aureus strain. The format is functional. The method in brief:
(§1)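 Broth microdilution in Luria broth for Gram-positives, 2-fold series 0.015–1000 µg/mL, inoculum about 5 × 10^5 CFU/mL. Incubated overnight at 35 °C; MIC = lowest well concentration with no visible growth.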

Test [3] deals with Escherichia coli. The experiment in a line: Minimum inhibitory concentration of compound against KL-16 Escherichia coli strain. The format is functional. The method in brief:
(§2)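 Broth microdilution in Mueller Hinton broth for Gram-negatives, 2-fold series 0.015–1000 µg/mL, inoculum about 5 × 10^5 CFU/mL. Incubated overnight at 35 °C; MIC = lowest well with no visible growth. Some tests included polymyxin B nonapeptide at a level with no antibacterial activity of its own, compared with PMBN-free controls.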

In test [4] the test system is Staphylococcus epidermidis. The experiment in a line: Minimum inhibitory concentration of compound against OC2603 Staphylococcus epidermidis strain. The test is classed as functional. The method in brief: as §1
The test system of test [5] is Escherichia coli. Description: Minimum inhibitory concentration of compound against Escherichia coli. The format is functional. The method in brief: as §2
Test [6] has as its system Escherichia coli. The experiment in a line: Minimum inhibitory concentration of compound against Escherichia coli KL-16 strain. The format is functional. The method in brief: as §2

≈ marks a conversion by molar mass, not a printed value. Peptide text beside a SMILES is read from it. A value given as a limit tells only on which side of the number the result lay.

For `CC(c1ccc2oc(-c3ccccc3)cc2c1)N(O)C(=O)c1ccccc1-c1ccccc1C(=O)O` (stereo not drawn), in test [1], the CC50 was found to be 62.5 µg/mL (≈ 131 µM). In addition, the MIC in test [2] was 15.6 µg/mL (≈ 32.7 µM); in test [3] it was more than 1000 µg/mL; in test [4], 15.6 µg/mL (≈ 32.7 µM); in test [5], more than 1000 µg/mL.
On to `COc1cc(C(C)N(O)C(=O)c2ccccc2-c2ccccc2C(=O)O)cc(OC)c1OC` (stereo not drawn), for which the MIC in test [2] was 1000 µg/mL (≈ 2210 µM); in test [3], more than 1000 µg/mL; in test [4], 1000 µg/mL (≈ 2210 µM); in test [5], more than 1000 µg/mL.
Turning to `CC(c1ccccc1)N(O)C(=O)c1ccccc1-c1ccccc1C(=O)O` (stereo not drawn), the MIC was 1000 µg/mL (≈ 2770 µM) in test [2], more than 1000 µg/mL in test [3], 1000 µg/mL (≈ 2770 µM) in test [4] and 1000 µg/mL (≈ 2770 µM) in test [5].
On to `CC(C)C[C@@H]1NC(=O)[C@@H](Cc2ccccc2)NC(=O)[C@H](CCN)NC(=O)[C@@H](NC(=O)[C@H](CCN)NC(=O)[C@@H](N)[C@@H](C)O)CCNC(=O)[C@H]([C@@H](C)O)NC(=O)[C@H](CCN)NC(=O)[C@H](CCN)NC1=O` (HELM PEPTIDE1{T.[Dab].[Dab].[Dab].[dF].L.[Dab].[Dab].T}$PEPTIDE1,PEPTIDE1,3:R3-9:R2$$$V2.0), for which the MIC was more than 500 µg/mL in test [6] and 500 µg/mL (≈ 519 µM) in test [5].
As for `CCn1cc(C(=O)O)c(=O)c2ccc(C)nc21` [NALIDIXIC ACID], the minimum inhibitory concentration (MIC) in test [2] was found to be 500 µg/mL (≈ 2150 µM); in test [3], 8 µg/mL (≈ 34.4 µM); in test [4], 250 µg/mL (≈ 1080 µM); in test [5] it was 1 µg/mL (≈ 4.31 µM).
Turning to `CC(c1ccc2c(ccc3ccccc32)c1)N(O)C(=O)c1ccccc1-c1ccccc1C(=O)O` (stereo not drawn), the CC50 in test [1] came to 97.7 µg/mL (≈ 212 µM). The MIC in test [2] is 31.2 µg/mL (≈ 67.7 µM); in test [3], more than 1000 µg/mL; in test [4], 31.2 µg/mL (≈ 67.7 µM); in test [5] it was 31.2 µg/mL (≈ 67.6 µM).
Turning to `CC(c1ccc2c(c1)Nc1ccccc1S2)N(O)C(=O)c1ccccc1-c1ccccc1C(=O)O` (stereo not drawn), in test [1], the CC50 came to 750 µg/mL (≈ 1550 µM). For the same compound, the MIC is 62.5 µg/mL (≈ 130 µM) in test [2], more than 1000 µg/mL in test [3], 62.5 µg/mL (≈ 130 µM) in test [4] and more than 1000 µg/mL in test [5].
`CC(c1ccc(N2CCN(c3ccccc3)CC2)cc1)N(O)C(=O)c1ccccc1-c1ccccc1C(=O)O` (stereo not drawn): the MIC is 500 µg/mL (≈ 959 µM) in test [2], more than 1000 µg/mL in test [3], 500 µg/mL (≈ 959 µM) in test [4] and more than 1000 µg/mL in test [5].
